From the array DNA melting data of Ke et al. (doi:10.1101/2024.01.08.574731)

Experiments:
[1] = folding enthalpy; higher = less favourable; fluorescence melt of hairpins on a sequencing array, two-state fit; details: sodium 0.088 M
Procedure, shortened: (§1)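 Cy3 signals were normalised both to pre-quench Cy3 and to control constructs. They came from library hairpins carrying annealed Cy3 and quencher oligos on a sequenced MiSeq flow cell, imaged in 50 mM Na-HEPES pH 8.0, 25 mM NaCl, in 2.5 °C steps up to 60 °C. Bootstrapped two-state fits gave melting temperature and folding enthalpy, and four replicates were combined by inverse variance. Fitted temperatures were then raised by 9.35 °C to match UV melts.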

[2] = melting temperature; fluorescence melt of hairpins on a sequencing array, two-state fit, raised by 9.35 °C to match UV melts; details: sodium 0.088 M
Procedure, shortened: as §1

Row | Sequence | folding enthalpy [1] [kcal/mol] | Tm [2] [°C]
1 | GAGTTCGGAAACGAGCTC (((.(((....))).))) | -31.3 | 51.7
2 | GAGTTCGGAAACGGATTC ((.(.((....)).).)) | -17.4 | 27.3
3 | GAGTTGCGAAAGCATCTC (((.(((....))).))) | -28.6 | 50.1
4 | GAGTTGGGAAACCGACTC ((((.((....)).)))) | -40.2 | 51.5
5 | GAGTTTGAAAAAACTC ((((((....)))))) | -32.2 | 50.8
6 | GAGTTTGGAAACAAACCC (.(((((....))))).) | -18.5 | 37.3
7 | GAGTTTGGAAACAAACTC (((((((....))))))) | -43.1 | 58.3
8 | GATAACCGAAAGGTGATC (((.(((....))).))) | -27.9 | 47.8
9 | GATAACGAAAGTTAGATC ((((((....)))..))) | -16.8 | 35.3
10 | GATAACGAAAGTTATC ((((((....)))))) | -32.9 | 53.9
11 | GATAACGGAAACGTTATC (((((((....))))))) | -47.8 | 56.4
12 | GATAACGGAAACGTTGTC ((.((((....)))).)) | -28 | 45.8
13 | GATAAGCGAAAGCTGATC (((.(((....))).))) | -26.3 | 47.5
14 | GATAAGGGAAACCCTATC ((((.((....)).)))) | -15.6 | 30.6
15 | GATAAGGGAAACCTTATC (((((((....))))))) | -44.2 | 49.7
16 | GATAAGGGAAACCTTGTC ((.((((....)))).)) | -20.7 | 37.9
17 | GATAATGGAAACATTGTC ((.((((....)))).)) | -31.2 | 36.2
18 | GATACACGAAAGTGATC (((.(((....)))))) | -12.4 | 36.8
19 | GATACAGAAATGTATC ((((((....)))))) | -30.3 | 44.8
20 | GATACCGAAAGGTGATC ((((((....))).))) | -15.7 | 38.1
21 | GATACCGGAAACGGTATC (((((((....))))))) | -34.2 | 65
22 | GATACGAAAGTATC (((((....))))) | -32.2 | 56.6
23 | GATACGCGAAAGCGATC (((.(((....)))))) | -13.1 | 37.7
24 | GATAGACCGAAAGGTATC (((..(((....)))))) | -11.3 | 28.2

Row | Sequence | folding enthalpy [1] [kcal/mol] | Tm [2] [°C]
25 | GATAGACGAAAGTCCATC (((.(((....))).))) | -13.3 | 35.1
26 | GATAGACGAAAGTCGATC (((.(((....))).))) | -25.9 | 51.2
27 | GATAGCGAAAGCTAATC ((((((....))).))) | -12.8 | 40.7
28 | GATAGCGAAAGCTCGATC ((((((....)))..))) | -10.1 | 24.8
29 | GATAGCGAAAGCTGGATC ((((((....)))..))) | -12.9 | 29.6
30 | GATAGCGAAAGCTTGATC ((((((....)))..))) | -8.2 | 25.1
31 | GATAGCGGAAACACTATC (((((.(....).))))) | -27.6 | 36.5
32 | GATAGCGGAAACGCTATC (((((((....))))))) | -34.4 | 65.7
33 | GATAGTGAAAACTATC ((((((....)))))) | -30.1 | 48.4
34 | GATAGTGGAAACGCTATC (((((.(....).))))) | -25.7 | 42.9
35 | GATATAACGAAAGTTATC (((..(((....)))))) | -15.6 | 30.6
36 | GATATACCGAAAGGTATC (((..(((....)))))) | -13.3 | 32.8
37 | GATATACGAAAGTAAATC (((.(((....))).))) | -14.6 | 33
38 | GATATAGCGAAAGCTATC (((..(((....)))))) | -10.1 | 33.9
39 | GATATAGGAAACTGTATC ((((.((....)).)))) | -21.4 | 34.6
40 | GATATCCGAAAGGAGATC (((.(((....))).))) | -33.1 | 49.9
41 | GATATCGCGAAAGCGATC (((..(((....)))))) | -7.08 | 35.2
42 | GATATGCCGAAAGGCATC (((..(((....)))))) | -7.19 | 38.5
43 | GATATGGAAACATATC ((((((....)))))) | -29.7 | 46.1
44 | GATATGGGAAACCACATC (((.(((....))).))) | -15 | 28.4
45 | GATATGGGAAACCATACC (.(((((....))))).) | -15 | 29.5
46 | GATATGGGAAACCGTATC ((((.((....)).)))) | -32 | 43
47 | GATATTGAAAAATATC ((((((....)))))) | -22.6 | 37
48 | GATATTGCGAAAGCAATC (((..(((....)))))) | -8.38 | 35.4

Row | Sequence | folding enthalpy [1] [kcal/mol] | Tm [2] [°C]
49 | GATATTGGAAACAATATC (((((((....))))))) | -45.2 | 48.8
50 | GATCAAAAACTTGATC ((((((....)))))) | -26.5 | 34.9
51 | GATCAAAACTTTGATC ((((((....)))))) | -35.9 | 46.6
52 | GATCAAAAGCTTGATC ((((((....)))))) | -25.6 | 38
53 | GATCAAAATCTTGATC ((((((....)))))) | -27.8 | 39.9
54 | GATCAAACAGTTGATC ((((((....)))))) | -25.8 | 38.5
55 | GATCAAACCCTTGATC ((((((....)))))) | -33.4 | 42.7
56 | GATCAAACGTTGATC ((((((...)))))) | -28.1 | 39.5
57 | GATCAAAGCTTGATC ((((((...)))))) | -28.1 | 40.1
58 | GATCAAATCATTGATC ((((((....)))))) | -32.8 | 41.8
59 | GATCAAATGTTTGATC ((((((....)))))) | -34.6 | 45.1
60 | GATCAAATTCTTGATC ((((((....)))))) | -32.6 | 41.4
61 | GATCAAATTTTGATC ((((((...)))))) | -31.4 | 43
62 | GATCAACACATTGATC ((((((....)))))) | -36.9 | 44.9
63 | GATCAACACGTTGATC ((((((....)))))) | -40.2 | 53.6
64 | GATCAACACTTGATC ((((((...)))))) | -31.6 | 40.5
65 | GATCAACAGCTTGATC ((((((....)))))) | -29.1 | 39.5
66 | GATCAACATCTTGATC ((((((....)))))) | -28.1 | 41.5
67 | GATCAACATGTTGATC ((((((....)))))) | -56.2 | 54.7
68 | GATCAACATTTTGATC ((((((....)))))) | -31.1 | 42.6
69 | GATCAACCCCTTGATC ((((((....)))))) | -35.2 | 45.5
70 | GATCAACCTTTTGATC ((((((....)))))) | -29.7 | 41.8
71 | GATCAACGGTTTGATC ((((((....)))))) | -30.1 | 40.9
72 | GATCAACGTCTTGATC ((((((....)))))) | -30.9 | 42.6

Row | Sequence | folding enthalpy [1] [kcal/mol] | Tm [2] [°C]
73 | GATCAACTAATTGATC ((((((....)))))) | -28.4 | 40.8
74 | GATCAACTATTTGATC ((((((....)))))) | -31.5 | 42.4
75 | GATCAACTGTTGATC ((((((...)))))) | -36.1 | 44.2
76 | GATCAACTTCTTGATC ((((((....)))))) | -30 | 43.9
77 | GATCAAGAGGTTGATC ((((((....)))))) | -24.2 | 37.9
78 | GATCAAGATTTGATC ((((((...)))))) | -29.6 | 40.7
79 | GATCAAGCATTGATC ((((((...)))))) | -47.9 | 52.1
80 | GATCAAGCCGTTGATC ((((((....)))))) | -29.4 | 46.5
81 | GATCAAGCTGTTGATC ((((((....)))))) | -31.2 | 42.7
82 | GATCAAGGCCTTGATC ((((((....)))))) | -51.6 | 55
83 | GATCAAGGGGTTGATC ((((((....)))))) | -29.4 | 42.8
84 | GATCAAGGTTTGATC ((((((...)))))) | -28.5 | 42.4
85 | GATCAAGTACTTGATC ((((((....)))))) | -45.2 | 51.9
86 | GATCAAGTCTTGATC ((((((...)))))) | -30.4 | 46.2
87 | GATCAAGTCTTTGATC ((((((....)))))) | -43.8 | 48.9
88 | GATCAAGTTCTTGATC ((((((....)))))) | -38.6 | 49.7
89 | GATCAATAAGTTGATC ((((((....)))))) | -33.7 | 44.4
90 | GATCAATAATTTGATC ((((((....)))))) | -34.8 | 43.2
91 | GATCAATAGATTGATC ((((((....)))))) | -31 | 42.5
92 | GATCAATAGGTTGATC ((((((....)))))) | -34.3 | 45.1
93 | GATCAATATATTGATC ((((((....)))))) | -47.1 | 49.1
94 | GATCAATCATTGATC ((((((...)))))) | -27.1 | 42
